{"source": "paper PMC7182240", "about": "(The Pediatric Infectious Disease Journal, 2020)", "key": {"[1]": {"system": "invasive candidiasis", "conditions": "cited from earlier work"}, "[2]": {"system": "invasive candidiasis, including candidemia (Candida species)", "assay": "Global response, relapse and microbiologic outcome in invasive candidiasis", "assay_type": "in vivo, human", "outline": "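Modified intent-to-treat patients (≥1 dose, microbiologically confirmed Candida infection) received IV drug: 3 mg/kg loading dose on day 1, then 1.5 mg/kg daily for ≤35 days. An optional switch to oral fluconazole (6–12 mg/kg/d, max 800 mg/d) was allowed after ≥10 days IV, to ≤49 days total. Global response was assessed at end of IV therapy, end of treatment, and week 2 and 6 follow-up. Relapse and new infection were also assessed. Analysis was descriptive.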"}, "[3]": {"assay": "Safety and tolerability", "assay_type": "in vivo, human", "outline": "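Safety population: all 19 patients aged 1 month to <2 years, with confirmed or high-risk invasive candidiasis, who received IV drug (3 mg/kg day 1, then 1.5 mg/kg daily, ≤1.1 mg/min, ≤35 days). Optional oral fluconazole was allowed after ≥10 days (confirmed cases) or ≥5 days (high-risk), to ≤49 days total. Treatment-emergent adverse events and all-cause mortality were recorded throughout the study and summarized descriptively.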"}, "[4]": {"assay": "PS80 plasma concentration in infants", "assay_type": "in vivo, human", "conditions": "infants receiving anidulafungin formulated with PS80"}, "[5]": {"conditions": "safety population n = 19, all causalities, AEs up to 30 days after last dose"}}, "note": "Entries after “also recorded” stand apart in the source; their conditions may differ. *1 amine or outer side, *2 acyl side, *3 side chain or, on linkers, in order; H or OH if unused. Where a SMILES comes first, the peptide text is derived from it. Bridges are numbered along the chain shown (N, C = ends). [ ]: non-standard residue; d: D form. The star is where a group is joined. pTerphenylCO(4''-OnC5H11) = CCCCCOc1ccc(-c2ccc(-c3ccc(C(=O)*)cc3)cc2)cc1; Orn(4R-OH,5R-OH) = O=C([C@H](C[C@@H](O)[C@@H](O)N[*:3])N[*:1])[*:2]; hTyr(3S-OH,4S-OH) = N[C@H](C(=O)O)[C@H](O)[C@@H](O)c1ccc(O)cc1; Pro(3S-OH,4S-Me) = C[C@H]1CN[C@H](C(=O)O)[C@H]1O; Hyp = O=C(O)[C@@H]1C[C@@H](O)CN1"}
{"compound": "CCCCCOc1ccc(-c2ccc(-c3ccc(C(=O)N[C@H]4C[C@@H](O)[C@@H](O)NC(=O)[C@@H]5[C@@H](O)[C@@H](C)CN5C(=O)[C@H]([C@@H](C)O)NC(=O)[C@H]([C@H](O)[C@@H](O)c5ccc(O)cc5)NC(=O)[C@@H]5C[C@@H](O)CN5C(=O)[C@H]([C@@H](C)O)NC4=O)cc3)cc2)cc1", "note": "[anidulafungin] ({pTerphenylCO(4''-OnC5H11)}-[Orn(4R-OH,5R-OH)]T[Hyp][hTyr(3S-OH,4S-OH)]T[Pro(3S-OH,4S-Me)]; lactam 1-C)", "values": [{"measurement": "Global response of success at EOIVT in adults", "setting": "[1]", "result": 75.6, "unit": "%"}, {"measurement": "Global response success rate at EOIVT", "setting": "[2]; 11 of 16 patients, MITT, 1 month to <2 years", "result": 68.8, "unit": "%"}, {"measurement": "Patients achieving negative blood cultures", "setting": "[2]; 15 of 16", "result": 93.8, "unit": "%"}, {"measurement": "Resistance to anidulafungin", "setting": "[2]; Candida species", "result": "No resistance to anidulafungin was observed"}, {"measurement": "Median time to first negative blood culture", "setting": "[2]; MITT population", "result": 3, "unit": "days"}, {"measurement": "Relapse or new infection", "setting": "[2]; week 2 and week 6 follow-up visits", "result": "No patients relapsed or experienced new infection"}, {"measurement": "Patients with treatment-related TEAEs", "setting": "[3]; 3 of 19 patients", "result": 15.8, "unit": "%"}, {"measurement": "Patients with severe TEAEs", "setting": "[3]; 7 of 19 patients", "result": 36.8, "unit": "%"}, {"measurement": "Patients with TEAEs of any causality", "setting": "[3]; 17 of 19 patients, safety population", "result": 89.5, "unit": "%"}, {"measurement": "Treatment-related deaths", "setting": "[3]; safety population n = 19", "result": "no treatment-related deaths occurred; also recorded: No deaths were considered related to anidulafungin"}, {"measurement": "Incidence of TEAE: Device-related infection", "setting": "[3]; [5]", "result": "1 (5.3) n (%)"}, {"measurement": "Incidence of TEAE: Lower respiratory tract infection", "setting": "[3]; [5]", "result": "1 (5.3) n (%)"}, {"measurement": "Incidence of TEAE: Upper respiratory tract infection", "setting": "[3]; [5]", "result": "1 (5.3) n (%)"}]}
{"compound": "OC(Cn1cncn1)(Cn1cncn1)c1ccc(F)cc1F", "note": "[fluconazole]", "values": [{"measurement": "TEAEs related to fluconazole", "setting": "[3]; 6 patients switched to oral fluconazole 6-12 mg/kg/d", "result": "No patients experienced TEAEs related to fluconazole"}]}
{"compound": "polysorbate 80 [PS80]", "values": [{"measurement": "Hepatotoxicity or PS80 accumulation", "setting": "[4]", "result": "No hepatotoxicity or PS80 accumulation was detected"}]}
